From ChEMBL document CHEMBL1131187, “Synthesis, activity, and molecular modeling of new 2, 4-dioxo-5-(naphthylmethylene)-3-thiazolidineacetic acids and 2-thioxo analogues as potent aldose reductase inhibitors” (J Med Chem, 1998)

The molecules below were run against Aldo-keto reductase family 1 member B1 (Bos taurus, UniProt P16116) (assay: Evaluated in vitro for the inhibition of Aldose reductase.).
Assay type: functional
Summary of the method: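 Partially purified enzyme from beef lenses homogenized in 96 mM phosphate buffer pH 6.2 at 4 °C; supernatant after 1 h centrifugation at 4 °C. Assay at 37 °C in 96 mM phosphate pH 6.2 with NADPH (0.18 mM) and DL-glyceraldehyde (1 mM). Reaction started with NADPH; A340 decrease followed. Blanks included. Four concentrations, five measures each; IC50 by linear regression of % inhibition vs log concentration.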

IC50 [µM] | Structure (SMILES)
0.269 | O=C(O)CN1C(=O)S/C(=C\c2ccc3ccccc3c2)C1=O
0.015 | O=C(O)CN1C(=O)/C(=C/c2cc3ccccc3cc2Br)SC1=S
0.009 | COc1c(/C=C2\SC(=S)N(CC(=O)O)C2=O)ccc2ccccc12
0.051 | O=C(O)CN1C(=O)S/C(=C\c2ccc3ccccc3c2Br)C1=O
0.079 | O=C(O)CN1C(=O)/C(=C/c2ccc3ccccc3c2[N+](=O)[O-])SC1=S
0.067 | COc1ccc2cc(/C=C3\SC(=S)N(CC(=O)O)C3=O)ccc2c1
0.096 | O=C(O)CN1C(=O)/C(=C/c2ccc3ccccc3c2)SC1=S
0.011 | O=C(O)CN1C(=O)/C(=C/c2ccc3ccccc3c2Br)SC1=S
0.007 | O=C(O)Cc1nn(Cc2ccc(Br)cc2F)c(=O)c2ccccc12 [PONALRESTAT]
0.153 | O=C(O)CN1C(=O)S/C(=C\c2cc3ccccc3cc2Br)C1=O
0.128 | COc1cc2ccccc2cc1/C=C1\SC(=O)N(CC(=O)O)C1=O
0.15 | COc1c(/C=C2\SC(=O)N(CC(=O)O)C2=O)ccc2ccccc12
0.02 | COc1cc2ccccc2cc1/C=C1\SC(=S)N(CC(=O)O)C1=O
0.101 | COc1ccc2cc(/C=C3\SC(=O)N(CC(=O)O)C3=O)ccc2c1
0.048 | O=C(O)CN1C(=O)S/C(=C\c2cc3ccccc3cc2Cl)C1=O
